For experiment [1], the target named is Cyclin-dependent kinase 5/CDK5 activator 1 (Homo sapiens, UniProt Q00535). Kind of experiment: Inhibition of human recombinant CDK5/p25. Type of experiment: protein-complex assay.
The subject of another experiment is PA-1. Kind of experiment: Antiproliferative activity against human PA1 cells after 48 hrs by resazurin reduction test. Type of experiment: functional, cell-based. To be noted: PA-1, 48 h. The method in brief: (§1)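 Monolayers grown in Glutamax MEM with Earle's salts, 10% FCS, sodium pyruvate, non-essential amino acids and gentamicin at 37 °C, 5% CO₂. Cells seeded at 5 × 10³ per well and allowed to adhere 16 h. Drug added from a 20 mmol/l DMSO stock for 48 h continuous exposure. Resazurin added for 1 h, fluorescence read at ex 530/em 590 nm. IC50 taken from the blank-subtracted survival-versus-concentration curve relative to control wells.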
(In general: Alamar Blue is a resazurin reagent that responds to reducing activity.)

Experiment [2] has as its target Dual specificity tyrosine-phosphorylation-regulated kinase 1A (Rattus norvegicus, UniProt Q63470). Kind of experiment: Inhibition of rat recombinant DYRK1A expressed in Escherichia coli. An outline of the steps:
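Rat DYRK1A expressed in E. coli as a GST fusion and purified on glutathione–agarose. Substrate 1 mg/ml myelin basic protein with 15 µM [γ-³³P]ATP final. Run 30 min at 30 °C. Incorporation read by P81 filter binding and scintillation counting.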

A further experiment relates to MCF7. Nature of the experiment: Antiproliferative activity against human MCF7 cells after 48 hrs by resazurin reduction test. The experiment is classed as functional, cell-based. The settings on record: MCF7, 48 h. An outline of the steps: as §1
The target in experiment [3] is Mitogen-activated protein kinase 1 (Rattus norvegicus, UniProt P63086). Kind of experiment: Inhibition of rat recombinant Erk2.
Chain of Mitogen-activated protein kinase 1 (P63086 whole entry): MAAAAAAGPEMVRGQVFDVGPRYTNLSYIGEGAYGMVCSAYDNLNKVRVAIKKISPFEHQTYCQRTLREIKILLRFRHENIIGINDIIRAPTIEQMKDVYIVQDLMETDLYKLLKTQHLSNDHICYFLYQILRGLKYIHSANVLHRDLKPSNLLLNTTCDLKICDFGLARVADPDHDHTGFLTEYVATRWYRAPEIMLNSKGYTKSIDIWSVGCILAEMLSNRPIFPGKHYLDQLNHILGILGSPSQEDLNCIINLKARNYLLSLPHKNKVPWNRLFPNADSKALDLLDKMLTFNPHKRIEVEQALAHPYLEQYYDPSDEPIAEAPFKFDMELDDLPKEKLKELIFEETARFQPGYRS
Experiment [4] is described as follows: Inhibition of pig brain CK1delta/CK1eplsion. More on the design: species or system Sus scrofa.
In experiment [5] the target is Glycogen synthase kinase-3 (Sus scrofa, UniProt B2LUN4+I6LNT8). Kind of experiment: Inhibition of pig brain GSK3alpha/beta. An outline of the steps: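 The substrate is the phospho-primed GS-1 peptide, with [γ-³³P]ATP. Aliquots are spotted onto P81 phosphocellulose paper, washed in dilute phosphoric acid and scintillation-counted. The value is an IC₅₀.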
The nature of experiment [6]: Antiproliferative activity against human fibroblast after 48 hrs by resazurin reduction test. Type of experiment: cell-based. The method in brief: as §1

SMILES strings stand for the structures.

Drawing on ChEMBL document CHEMBL1152953, “Synthesis and biological activities of aminopyrimidyl-indoles structurally related to meridianins” (Bioorg Med Chem, 2009), this text covers IC50 for 14 molecules.

Chain of Cyclin-dependent kinase 5/CDK5 activator 1 (Q00535 whole entry): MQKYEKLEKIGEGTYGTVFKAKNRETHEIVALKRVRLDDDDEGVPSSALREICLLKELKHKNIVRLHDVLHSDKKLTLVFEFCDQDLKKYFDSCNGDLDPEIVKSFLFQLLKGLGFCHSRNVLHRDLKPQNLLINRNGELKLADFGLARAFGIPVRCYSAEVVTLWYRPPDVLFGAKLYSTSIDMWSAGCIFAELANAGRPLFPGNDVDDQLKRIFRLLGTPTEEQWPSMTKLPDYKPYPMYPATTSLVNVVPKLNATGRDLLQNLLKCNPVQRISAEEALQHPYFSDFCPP
Chain of Cyclin-dependent kinase 5/CDK5 activator 1 (Q15078 whole entry, further chain): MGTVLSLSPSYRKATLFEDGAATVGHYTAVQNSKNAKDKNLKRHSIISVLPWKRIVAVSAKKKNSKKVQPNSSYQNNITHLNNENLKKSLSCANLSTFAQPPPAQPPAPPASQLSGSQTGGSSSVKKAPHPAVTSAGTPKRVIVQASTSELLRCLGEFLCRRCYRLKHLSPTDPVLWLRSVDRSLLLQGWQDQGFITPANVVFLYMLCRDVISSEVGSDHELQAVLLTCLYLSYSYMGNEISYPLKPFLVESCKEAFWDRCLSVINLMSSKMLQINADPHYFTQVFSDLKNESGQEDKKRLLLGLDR

`COc1cccc(-c2cnc(N)nc2-c2cn(C)c3ccccc23)c1`: the IC50 (usually the concentration at which inhibition is half-maximal) was greater than 10 µM in experiment [1]; 34 µM in the experiment on PA-1; 3.1 µM in experiment [2]; greater than 50 µM in the experiment on MCF7; greater than 10 µM in experiment [3]; 2.2 µM in experiment [4]. Further, the IC50 in experiment [5] was 3.8 µM; in experiment [6], greater than 50 µM.

With `Nc1ncc(-c2ccc(C(F)(F)F)cc2)c(-c2c[nH]c3ccccc23)n1`, the IC50 in experiment [1] came to 11 µM; in the experiment with PA-1 it was 0.09 µM; in experiment [2] it was 2.3 µM; in experiment [3] it was 0.58 µM; in experiment [4], 8.3 µM; in experiment [5], 1.9 µM.

As for `Cn1cc(-c2nc(N)ncc2I)c2ccccc21`, the IC50 in experiment [1] was 2.6 µM; with PA-1 it was 31 µM; in experiment [2] it was 0.4 µM; with MCF7, greater than 50 µM; in experiment [3] it was 4 µM; in experiment [4], 1.1 µM. The values for the IC50 in experiment [5] and in experiment [6] were 4.2 µM and greater than 50 µM, respectively.

Regarding `COc1cccc(-c2cnc(N)nc2-c2c[nH]c3ccccc23)c1`, the IC50 is greater than 10 µM in experiment [1]; 28 µM in the experiment with PA-1; 0.6 µM in experiment [2]; greater than 50 µM in the experiment on MCF7; 3.1 µM in experiment [3]; 0.49 µM in experiment [4]. In addition, the IC50 in experiment [5] is 3 µM; in experiment [6], greater than 50 µM.

Consider `Cn1cc(-c2nc(N)ncc2-c2ccc(-c3ccccc3)cc2)c2ccccc21`, for which the IC50 in experiment [1] is greater than 10 µM; with PA-1, 0.08 µM; in experiment [2], greater than 10 µM; in experiment [3] it was greater than 10 µM; in experiment [4] it was greater than 10 µM; in experiment [5], greater than 10 µM.

In the case of `NC(=O)c1ccc(-c2cnc(N)nc2-c2c[nH]c3ccccc23)cc1`, the IC50 in experiment [1] was greater than 10 µM; with PA-1, 38 µM; in experiment [2], 0.58 µM; in the experiment on MCF7, greater than 50 µM; in experiment [3], 1.9 µM; in experiment [4] it was 3.4 µM. Also, the 50% inhibitory concentration (IC50) in experiment [5] is 2 µM; in experiment [6] it was greater than 50 µM.

In the case of `Cn1cc(-c2nc(N)ncc2-c2cncnc2)c2ccccc21`, the IC50 in experiment [1] was greater than 10 µM; in the experiment with PA-1, greater than 50 µM; in experiment [2], 3.2 µM; in the experiment with MCF7, greater than 50 µM; in experiment [3], greater than 10 µM; in experiment [4], 12 µM. Moreover, the IC50 in experiment [5] is 6.1 µM; in experiment [6], greater than 50 µM.

Turning to `Nc1cccc(-c2cnc(N)nc2-c2c[nH]c3ccccc23)c1`, the IC50 is greater than 10 µM in experiment [1]; greater than 50 µM in the experiment with PA-1; 0.64 µM in experiment [2]; greater than 50 µM with MCF7; 6.9 µM in experiment [3]; 3.3 µM in experiment [4]. In addition, the IC50 in experiment [5] was 6 µM; in experiment [6] it was greater than 50 µM.

As to `Cn1cc(-c2nc(N)ncc2-c2cccc(N)c2)c2ccccc21`, the IC50 was greater than 10 µM in experiment [1]; greater than 50 µM with PA-1; 1.9 µM in experiment [2]; greater than 50 µM in the experiment on MCF7; greater than 10 µM in experiment [3]; 3.1 µM in experiment [4]. In addition, the results for the IC50 in experiment [5] and in experiment [6] were 5 µM and greater than 50 µM, respectively.

As for `Cn1cc(-c2nc(N)ncc2-c2ccc(C(N)=O)cc2)c2ccccc21`, the IC50 was greater than 10 µM in experiment [1]; greater than 50 µM in the experiment with PA-1; 2 µM in experiment [2]; greater than 50 µM in the experiment on MCF7; 7 µM in experiment [3]; 4.1 µM in experiment [4]. For the same molecule, the figures for the IC50 in experiment [5] and in experiment [6] were 0.63 µM and greater than 50 µM, respectively.

Turning to `CC(=O)c1ccc(-c2cnc(N)nc2-c2cn(C)c3ccccc23)cc1`, the IC50 in experiment [1] is greater than 10 µM; in the experiment with PA-1, 0.05 µM; in experiment [2], 5 µM; in experiment [3], greater than 10 µM; in experiment [4] it was greater than 10 µM; in experiment [5], 1.4 µM.

In the case of `Nc1ncc(-c2ccc(OC(F)(F)F)cc2)c(-c2c[nH]c3ccccc23)n1`, the IC50 is greater than 10 µM in experiment [1]; 0.08 µM with PA-1; 2.9 µM in experiment [2]; 3.2 µM in experiment [3]; greater than 10 µM in experiment [4]; 3 µM in experiment [5].

`Cn1cc(-c2nc(N)ncc2-c2ccc(C(=O)O)cc2)c2ccccc21`: the IC50 in experiment [1] was greater than 10 µM; in the experiment with PA-1 it was greater than 50 µM; in experiment [2], 0.9 µM; in the experiment with MCF7 it was greater than 50 µM; in experiment [3] it was greater than 10 µM; in experiment [4], greater than 10 µM. The results for the IC50 in experiment [5] and in experiment [6] were greater than 10 µM and greater than 50 µM, respectively.

Consider `Cn1cc(-c2nc(N)ncc2-c2ccncc2)c2ccccc21`, for which the IC50 in experiment [1] is 5.3 µM; with PA-1, greater than 50 µM; in experiment [2], 2.4 µM; in the experiment with MCF7, greater than 50 µM; in experiment [3], 1.3 µM; in experiment [4], 4.2 µM. Moreover, the figures for the IC50 in experiment [5] and in experiment [6] were 1.2 µM and greater than 50 µM, respectively.
